Measured values from different studies.
Each line is one published result; the experiments were not run side by side. Converted amounts (≈) assume the structure as drawn.

The MBC of `O=C1NC(=S)N/C1=C\c1c2ccccc2c(-c2ccc(N(c3ccccc3)c3ccccc3)cc2)c2ccccc12` is reported as greater than 1000 µg/mL (Streptococcus pyogenes; microbial killing, broth dilution; ATCC19615).
With `Fc1ccc(Nc2c(Cn3cccn3)nc3ccccn23)cc1` the IC50 was greater than 64 µM (Leishmania infantum; parasite growth; intracellular, amastigote).
The MIC of `O=C(O)CN1C(=O)/C(=C/c2c3ccccc3c(-c3ccc(N(c4ccccc4)c4ccccc4)cc3)c3ccccc23)SC1=S` is reported as greater than 1000 µg/mL (Streptococcus pyogenes; microbial growth, broth dilution; ATCC19615).
`CCCCCCC/C=C/C(=O)N1C(=O)/C(=C(/C)O)C(=O)C1Cc1ccc(O)cc1` (stereo not drawn) has an MIC of 100 µg/mL (≈ 250 µM) (Stenotrophomonas maltophilia; microbial growth; ATCC13637).
For `N#Cc1c(-c2ccc(Cl)cc2)nc2n(c1=O)NC(c1ccccc1O)N2C(Cc1c[nH]c2ccccc12)C(=O)O` (stereo not drawn), the inhibition zone was 34 mm (Streptococcus pyogenes; microbial growth; ATCC19615; 15 µg/mL, 24 h).
The MIC of `CCCCCCC/C=C/C(=O)N1C(=O)/C(=C(\O)c2ccccc2)C(=O)C1CC(C)C` (stereo not drawn) is reported as greater than 200 µg/mL (Stenotrophomonas maltophilia; microbial growth; ATCC13637).
`O=C(N[C@@H](Cc1ccccc1)C(=O)c1noc(-c2ccccc2)n1)[C@H](Cc1ccccc1)NC(=O)N1CCOCC1` gave an IC50 of greater than 64 µM (Leishmania infantum; parasite growth; intracellular, amastigote).
For `Cc1ccc2nc(-c3ccccc3)c(CNc3cccc(C(F)(F)F)c3)n2c1`, the IC50 was 32 µM (Leishmania infantum; parasite growth; intracellular, amastigote).
With `O=C1NC(=S)N/C1=C\c1ccc(-c2ccc(N(c3ccccc3)c3ccccc3)cc2)c2ccccc12` the MBC was greater than 1000 µg/mL (Streptococcus pyogenes; microbial killing, broth dilution; ATCC19615).
The MIC of `CCCCC(=O)N1C(=O)/C(=C(/C)O)C(=O)C1CC(C)C` (stereo not drawn) is reported as greater than 200 µg/mL (Stenotrophomonas maltophilia; microbial growth; ATCC13637).
With `O=C1NC(=S)N/C1=C\c1ccc(-c2ccc(N(c3ccccc3)c3ccccc3)cc2)cc1` the MIC was greater than 1000 µg/mL (Streptococcus mutans; microbial growth, broth dilution; ATCC25175).
For `O=C1C(=Cc2ccc(O)c(O)c2)Oc2ccccc21`, the inhibition was 40% (Streptococcus mutans; microbial growth; UA159; 50 µM).
For `C[Si](C)(C)c1cc(C(=O)[C@H](Cc2ccccc2)NC(=O)[C@H](Cc2ccccc2)NC(=O)N2CCOCC2)no1` (single isomer, unassigned), the IC50 was greater than 64 µM (Leishmania infantum; parasite growth; intracellular, amastigote).
With `CCOC(=O)C1=C(C)N2NC(C)(c3ccccc3O)N(C(C)C(=O)O)C2=NC1c1ccc(Cl)cc1` (stereo not drawn) the inhibition zone was 14 mm (Streptococcus pyogenes; microbial growth; ATCC19615; 10 µg/mL, 24 h).
`O=C1NC(=S)S/C1=C\c1c2ccccc2c(-c2ccc(N(c3ccccc3)c3ccccc3)cc2)c2ccccc12` has an MBC of greater than 1000 µg/mL (Streptococcus mutans; microbial killing, broth dilution; ATCC25175).
The inhibition zone of `CC(C(=O)O)N1C2=NC(c3ccc(Cl)cc3)C3=C(OC(C)(C)OC3=O)N2NC1(C)c1ccccc1O` (stereo not drawn) is reported as 8 mm (Streptococcus pyogenes; microbial growth; ATCC19615; 10 µg/mL, 24 h).
The EC50 of `c1ccc(-c2c(-c3ccccn3)nc3n2CCC3)cc1` is reported as 2000 nM (Leishmania infantum; parasite growth; 5 days, intracellular, amastigote).
`O=C(O)CN1C(=O)/C(=C/c2ccc(-c3ccc(N(c4ccccc4)c4ccccc4)cc3)cc2)SC1=S` has an MBC of greater than 1000 µg/mL (Streptococcus mutans; microbial killing, broth dilution; ATCC25175).
With `O=C1C(=Cc2cc(O)cc(O)c2)Oc2ccccc21` the inhibition was 30% (Streptococcus mutans; microbial growth; UA159; 50 µM).
`Fc1ccc(NCc2c(-c3ccccn3)nc3ccccn23)cc1` has an IC50 of greater than 64 µM (Leishmania infantum; parasite growth; intracellular, amastigote).
For `CCCCCCCCCCCCCCCCC#CC(=O)O`, the IC50 was 11.7 µM (Leishmania infantum; parasite growth; mouse Splenocyte; 72 h, intracellular, amastigote).
`O=C(O)CN1C(=O)/C(=C/c2ccc(-c3ccc(N(c4ccccc4)c4ccccc4)cc3)c3ccccc23)NC1=S` has an MBC of greater than 1000 µg/mL (Streptococcus pyogenes; microbial killing, broth dilution; ATCC19615).
`O=C(Nc1ccccc1-c1ccc(F)c(F)c1)c1nccnc1C(F)(F)F` gave an EC50 of greater than 100 µg/mL (Diaporthe citri; microbial growth).
`CS(=O)(=O)c1ccc(-c2c(-c3ccccn3)nc3n2CCC3)cc1` has an IC50 of greater than 64 µM (Leishmania infantum; parasite growth; intracellular, amastigote).
With `O=C(N[C@H](CCc1ccccc1)C(=O)c1cc(Cc2ccccc2)on1)[C@H](Cc1ccccc1)NC(=O)N1CCOCC1` the IC50 was greater than 64 µM (Leishmania infantum; parasite growth; intracellular, amastigote).
The EC50 of `Clc1cccc(-c2c(-c3ccccn3)nc3n2CCC3)c1` is reported as 794 nM (Leishmania infantum; parasite growth; 5 days, intracellular, amastigote).
For `CC(=O)C1=C(C)N2NC(c3ccccc3O)N(C(C)C(=O)O)C2=NC1c1ccc(Cl)cc1` (stereo not drawn), the inhibition zone was 17 mm (Streptococcus pyogenes; microbial growth; ATCC19615; 15 µg/mL, 24 h).
For `O=C(N[C@@H](Cc1ccccc1)C(=O)c1ncc(-c2ccccc2)s1)[C@H](Cc1ccccc1)NC(=O)N1CCOCC1`, the IC50 was 32.5 µM (Leishmania infantum; parasite growth; intracellular, amastigote).
The EC50 of `Cc1ccccc1-c1c(-c2ccccn2)nc2n1CCC2` is reported as 1000 nM (Leishmania infantum; parasite growth; 5 days, intracellular, amastigote).
The inhibition zone of `CCOC(=O)C1=C(C)N2NC(c3ccccc3O)N(C(Cc3c[nH]c4ccccc34)C(=O)O)C2=NC1c1ccc(Cl)cc1` (stereo not drawn) is reported as 32 mm (Streptococcus pyogenes; microbial growth; ATCC19615; 15 µg/mL, 24 h).
For `CCCCCCC/C=C/C(=O)N1C(=O)/C(=C(\O)c2ccc(F)cc2)C(=O)C1CC(C)C` (stereo not drawn), the MIC was 50 µg/mL (≈ 116 µM) (Stenotrophomonas maltophilia; microbial growth; ATCC13637).
`COc1ccc2nc(-c3ccccn3)c(Nc3ccc(F)cc3)n2c1` has an IC50 of 2.16 µM (Leishmania infantum; parasite growth; intracellular, amastigote).
For `CCOC(=O)C1=C(C)N2NC(C)(c3ccccc3O)N(C(Cc3c[nH]c4ccccc34)C(=O)O)C2=NC1c1ccc(Cl)cc1` (stereo not drawn), the inhibition zone was 17 mm (Streptococcus pyogenes; microbial growth; ATCC19615; 10 µg/mL, 24 h).
The IC50 of `O=C(N[C@@H](Cc1ccccc1)C(=O)c1c[nH]nn1)[C@H](Cc1ccccc1)NC(=O)N1CCOCC1` is reported as greater than 64 µM (Leishmania infantum; parasite growth; intracellular, amastigote).
For `O=C(O)CN1C(=O)/C(=C/c2c3ccccc3c(-c3ccc(N(c4ccccc4)c4ccccc4)cc3)c3ccccc23)NC1=S`, the MIC was greater than 1000 µg/mL (Streptococcus mutans; microbial growth, broth dilution; ATCC25175).
`CC(=O)C1=C(C)N2NC(c3ccccc3O)N(C(Cc3c[nH]c4ccccc34)C(=O)O)C2=NC1c1ccc(Cl)cc1` (stereo not drawn) has an inhibition zone of 30 mm (Streptococcus pyogenes; microbial growth; ATCC19615; 15 µg/mL, 24 h).
